Measurements gathered from unrelated publications.
Compare with care: the assays were run in different laboratories.
Target: BMP-2-inducible protein kinase (BMP2K, Homo sapiens, UniProt Q9NSY1)

COc1cc(-c2cn(C3CCc4c(F)cccc4N(CC(F)(F)F)C3=O)nn2)ccc1-n1cnc(C)c1 (stereo not shown)
remaining binding (cell-free assay; competition with immobilised ligand; 1 µM): 100%

Cc1cnn2ncc(-c3ccnc(N(C)C)n3)c2c1
remaining binding (binding; 1 µM): 80%

c1cncc(-c2cccc(Nc3nccc(NC4CCCCC4)n3)c2)c1
remaining binding (binding; competition with immobilised ligand; 10 µM): 21%

Cc1cnc(Nc2ccc(C(=O)N3CCC(N4CCCC4)CC3)cc2)nc1-c1cc2ccccc2s1
remaining binding (binding; competition with immobilised ligand; 1 µM): 0.2%

COc1cnc(Nc2cccc(S(N)(=O)=O)c2)nc1N1CCN(c2ccccc2)C(=O)C1
remaining binding (binding; competition with immobilised ligand; 1 µM): 80%

CC1CCCN1c1nccc(-c2cnn3ncccc23)n1 (stereo not shown)
remaining binding (binding; 1 µM): 95%

COc1ncc2cc3ccccc3nc2c1C#N
remaining binding (cell-free assay; competition with immobilised ligand; 5 µM): 100%

COc1ccnn2ncc(-c3ccnc(N(C)C)n3)c12
remaining binding (binding; 1 µM): 100%

CCC(=O)N[C@@H]1CC[C@H](C(=O)N(C)c2ccc(-c3nc4ccccc4o3)cc2)C1
remaining binding (cell-free assay; competition with immobilised ligand; 1 µM): 100%

C[C@@H]1CCN(c2nccc(-c3cnn4ncccc34)n2)C1
remaining binding (binding; 1 µM): 97%

Cc1c(C(=O)O)cc(-c2ccc(C3CCNCC3)cc2)c2ccc(-c3ccc(C(F)(F)F)cc3)cc12
remaining binding (binding; competition with immobilised ligand; 1 µM): 83%

N[C@@H]1CCN(c2nccc(-c3cnn4ncccc34)n2)C1
remaining binding (binding; 1 µM): 100%

O=C(Nc1c[nH]nc1C(=O)NC1CCNCC1)c1cc(F)cc(F)c1
remaining binding (binding; competition with immobilised ligand; 1 µM): 53%

F[C@@H]1CCN(c2nccc(-c3cnn4ncccc34)n2)C1
remaining binding (binding; 1 µM): 100%

CNC(=O)Nc1ccc2c(c1)CC[C@@]21OC(=O)N(CC(=O)N(Cc2ccc(F)cc2)[C@@H](C)C(F)(F)F)C1=O
remaining binding (cell-free assay; competition with immobilised ligand; 1 µM): 98%

C[C@@H](c1ccc(-n2cnc3c(N)ncnc32)cc1)N1CCc2nn(C)c(Cc3ccccc3)c2C1=O
remaining binding (binding; competition with immobilised ligand; 0.1 µM): 84%

Cc1cc(C)c(-n2ccn3nc(-c4cccnc4)cc23)cc1NC(=O)c1cc(C#N)cc(S(F)(F)(F)(F)F)c1
remaining binding (cell-free assay; competition with immobilised ligand; 0.1 µM): 94.7%

O=C(c1ccc(Nc2nccc(-c3cc4ccccc4s3)n2)cc1)N1CCC(N2CCCC2)CC1
remaining binding (binding; competition with immobilised ligand; 1 µM): 0.5%

O=C(O)[C@H]1[C@H](Cn2nnc3ccccc3c2=O)CC[C@@H]1C(=O)c1ccc(OCCC2CCOCC2)cc1
remaining binding (cell-free assay; competition with immobilised ligand; 1 µM): 86%

O=C(c1ccc(Nc2ncc(Cl)c(-c3cc4ccccc4s3)n2)cc1)N1CCC(N2CCCC2)CC1
remaining binding (binding; competition with immobilised ligand; 1 µM): 0%

FC(F)(F)c1ccc2c(c1)nc(-c1cccnc1)n2C1CC1
remaining binding (cell-free assay; competition with immobilised ligand; 1 µM): 100%

CNC(=O)[C@@H]1CC[C@@H](n2c(-c3ccc4cnccc4c3)nc3ccc(C(=O)NCc4cccc(C(N)=O)c4)cc32)C1
remaining binding (binding; competition with immobilised ligand; 1 µM): 95%
